Assays:
[1] = Antiproliferative activity against rat HSC-T6 cells at 100 uM after 48 hrs by MTT assay; type: functional; conditions: HSC-T6, 48 h
Summary of the method: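 HSC-T6 (immortalized rat hepatic stellate line) kept in DMEM with 10% heat-inactivated FBS, penicillin/streptomycin, 37 °C, 5% CO2. Seeded at 5 × 10^4 cells/mL, grown 24 h, then exposed 48 h to vehicle or compound (10–100 μM, DMSO final 0.1%). MTT 2 mg/mL for 2 h, absorbance at 540 nm. Proliferation given as 100 × treated/vehicle absorbance. Mean of three independent experiments.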

[2] = Cell cycle arrest in rat HSC-T6 cells assessed as inhibition of DNA synthesis at S phase at 25 uM after 48 hrs; type: functional, cell-based; parameters: scale not given: the % may be the effect or the level left
Summary of the method: (§1)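 Cells seeded at 5 × 10^5 cells/mL for 24 h, then treated at 25 μM for 24 or 48 h; controls received vehicle. Cells were harvested, washed twice in PBS pH 7.4 and fixed overnight in ice-cold 70% ethanol at 4 °C. Stained with PI/RNase buffer for 30 min at room temperature, then flow cytometry for phase distribution. Mean ± SD, three independent experiments in triplicate wells.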

[3] = Induction of apoptosis in rat HSC-T6 cells assessed as early apoptotic cells at 10 uM after 48 hrs using Annexin V-FITC staining by flow cytometry; type: functional
Summary of the method: (§2)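 After 24 h seeding at 5 × 10^5 cells/mL, HSC-T6 cells were treated at 10 or 25 μM for 24 or 48 h, then collected and washed twice with PBS. Annexin-V/PI double staining with flow cytometry separated Annexin-V+/PI− (early apoptotic), Annexin-V+/PI+ (late apoptotic) and Annexin-V−/PI+ (dead) cells, expressed as percentages. Data representative of three independent experiments.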

[4] = Induction of apoptosis in rat HSC-T6 cells assessed as dead cells at 25 uM after 24 hrs using Annexin V-FITC staining by flow cytometry; type: functional
Summary of the method: (§3)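 HSC-T6 cells seeded at 5 × 10^5 cells/mL in 12-well plates for 24 h, then exposed to compound at 10 or 25 μM for 24 or 48 h. Harvested, washed twice in PBS pH 7.4, stained with Annexin-V/PI and analysed by flow cytometry. Dead cells scored as Annexin-V−/PI+, given as percentage. Representative of three independent experiments.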

[5] = Cell cycle arrest in rat HSC-T6 cells assessed as inhibition of DNA synthesis at G2/M phase at 25 uM after 48 hrs; type: functional, cell-based; parameters: scale not given: the % may be the effect or the level left; summary of the method: as §1
[6] = Cell cycle arrest in rat HSC-T6 cells assessed as inhibition of DNA synthesis at S phase at 25 uM after 24 hrs; type: functional, cell-based; parameters: scale not given: the % may be the effect or the level left; summary of the method: as §1
[7] = Induction of apoptosis in rat HSC-T6 cells assessed as viable cells at 10 uM after 48 hrs using Annexin V-FITC staining by flow cytometry; type: functional; conditions: HSC-T6, 48 h, read-out: Activity; summary of the method: as §2
[8] = Induction of apoptosis in rat HSC-T6 cells assessed as viable cells at 25 uM after 24 hrs using Annexin V-FITC staining by flow cytometry; type: functional; conditions: HSC-T6, 24 h, read-out: Activity; summary of the method: as §2
[9] = Induction of apoptosis in rat HSC-T6 cells assessed as early apoptotic cells at 10 uM after 24 hrs using Annexin V-FITC staining by flow cytometry; type: functional; summary of the method: as §2
[10] = Cell cycle arrest in rat HSC-T6 cells assessed as inhibition of DNA synthesis at G0/G1 phase at 25 uM after 24 hrs; type: functional, cell-based; parameters: scale not given: the % may be the effect or the level left; summary of the method: as §1
HSC-T6 [11] = test: Induction of apoptosis in rat HSC-T6 cells assessed as change in cell morphology after 24 hrs by phase contrast microscopy; type: functional, cell-based
[12] = Induction of apoptosis in rat HSC-T6 cells assessed as late apoptotic cells at 10 uM after 24 hrs using Annexin V-FITC staining by flow cytometry; type: functional; summary of the method: as §2
[13] = Cell cycle arrest in rat HSC-T6 cells assessed as inhibition of DNA synthesis at G0/G1 phase at 25 uM after 48 hrs; type: functional, cell-based; parameters: scale not given: the % may be the effect or the level left; summary of the method: as §1
[14] = Induction of apoptosis in rat HSC-T6 cells assessed as early apoptotic cells at 25 uM after 48 hrs using Annexin V-FITC staining by flow cytometry; type: functional; summary of the method: as §2
HSC-T6 [15] = test: Induction of apoptosis in rat HSC-T6 cells assessed as change in cell morphology at 10 to 50 uM by phase contrast microscopy; type: functional, cell-based; conditions: TDE = time-dependent effect
[16] = Induction of apoptosis in rat HSC-T6 cells assessed as early apoptotic cells at 25 uM after 24 hrs using Annexin V-FITC staining by flow cytometry; type: functional; summary of the method: as §2
[17] = Cell cycle arrest in rat HSC-T6 cells assessed as inhibition of DNA synthesis at sub-G1 phase at 25 uM after 48 hrs; type: functional, cell-based; parameters: scale not given: the % may be the effect or the level left; summary of the method: as §1
[18] = Induction of apoptosis in rat HSC-T6 cells assessed as dead cells at 10 uM after 48 hrs using Annexin V-FITC staining by flow cytometry; type: functional; summary of the method: as §3
[19] = Induction of apoptosis in rat HSC-T6 cells assessed as dead cells at 25 uM after 48 hrs using Annexin V-FITC staining by flow cytometry; type: functional; summary of the method: as §3
[20] = Cell cycle arrest in rat HSC-T6 cells assessed as inhibition of DNA synthesis at sub-G1 phase at 25 uM after 24 hrs; type: functional, cell-based; parameters: scale not given: the % may be the effect or the level left; summary of the method: as §1
[21] = Induction of apoptosis in rat HSC-T6 cells assessed as late apoptotic cells at 25 uM after 48 hrs using Annexin V-FITC staining by flow cytometry; type: functional; summary of the method: as §2
[22] = Induction of apoptosis in rat HSC-T6 cells assessed as late apoptotic cells at 25 uM after 24 hrs using Annexin V-FITC staining by flow cytometry; type: functional; summary of the method: as §2
HSC-T6 [23] = test: Induction of apoptosis in rat HSC-T6 cells assessed as change in cell morphology after 48 hrs by phase contrast microscopy; type: functional, cell-based
[24] = Induction of apoptosis in rat HSC-T6 cells assessed as viable cells at 10 uM after 24 hrs using Annexin V-FITC staining by flow cytometry; type: functional; conditions: HSC-T6, 24 h, read-out: Activity; summary of the method: as §2
[25] = Cell cycle arrest in rat HSC-T6 cells assessed as inhibition of DNA synthesis at G2/M phase at 25 uM after 24 hrs; type: functional, cell-based; parameters: scale not given: the % may be the effect or the level left; summary of the method: as §1
[26] = Induction of apoptosis in rat HSC-T6 cells assessed as viable cells at 25 uM after 48 hrs using Annexin V-FITC staining by flow cytometry; type: functional; conditions: HSC-T6, 48 h, read-out: Activity; summary of the method: as §2
[27] = Induction of apoptosis in rat HSC-T6 cells assessed as late apoptotic cells at 10 uM after 48 hrs using Annexin V-FITC staining by flow cytometry; type: functional; summary of the method: as §2
[28] = Induction of apoptosis in rat HSC-T6 cells assessed as dead cells at 10 uM after 24 hrs using Annexin V-FITC staining by flow cytometry; type: functional; summary of the method: as §3
[29] = Antiproliferative activity against rat HSC-T6 cells at 50 uM after 48 hrs by MTT assay; type: functional; conditions: HSC-T6, 48 h
[30] = Antiproliferative activity against rat HSC-T6 cells at 10 uM after 48 hrs by MTT assay; type: functional; conditions: HSC-T6, 48 h

SMILES: C[C@H]1[C@H](C)CC[C@]2(C(=O)O)CC[C@]3(C)C(=CC[C@@H]4[C@@]5(C)C[C@@H](O)[C@@H](O)[C@@](C)(CO)[C@@H]5CC[C@]43C)[C@H]12
- inhibition at 100 µM [1]: 20.6%

SMILES: C[C@H]1[C@H](C)CC[C@]2(C(=O)O)CC[C@]3(C)C(=CC[C@@H]4[C@@]5(C)C[C@@H](O)[C@H](O)C(C)(C)[C@@H]5CC[C@]43C)[C@H]12 [COROSOLIC ACID]
- Activity [2]: 4.3%
- Activity [3]: 10.14%
- Activity [4]: 8.77%
- inhibition at 100 µM [1]: 15.6%
- Activity [5]: 6%
- Activity [6]: 10.6%
- viability at 10 µM [7]: 66.6%
- viability at 25 µM [8]: 65.5%
- Activity [9]: 6.23%
- Activity [10]: 44.6%
- Activity (HSC-T6 [11]): Dose-dependent effect
- Activity [12]: 7.12%
- Activity [13]: 14.7%
- Activity [14]: 4.41%
- Activity (HSC-T6 [15]): tde
- Activity [16]: 10.45%
- Activity [17]: 57.7%
- Activity [18]: 5.44%
- Activity [19]: 31.85%
- Activity [20]: 12.4%
- Activity [21]: 9.23%
- Activity [22]: 15.24%
- Activity (HSC-T6 [23]): Dose-dependent effect
- viability at 10 µM [24]: 83.5%
- Activity [25]: 20.6%
- viability at 25 µM [26]: 54.5%
- Activity [27]: 17.8%
- Activity [28]: 3.16%

SMILES: C[C@H]1[C@H](C)CC[C@]2(C(=O)O)CC[C@]3(C)C(=CC[C@@H]4[C@@]5(C)CC[C@H](O)[C@@](C)(CO)[C@@H]5CC[C@]43C)[C@H]12
- inhibition at 100 µM [1]: 50%

SMILES: C[C@H]1[C@H](C)CC[C@]2(C(=O)O)CC[C@]3(C)C(=CC[C@@H]4[C@@]5(C)CCC(=O)[C@@](C)(CO)[C@@H]5CC[C@]43C)[C@H]12
- inhibition at 100 µM [1]: 77.9%

SMILES: C[C@H]1[C@H](C)CC[C@]2(C(=O)O)CC[C@]3(C)C(=CC[C@@H]4[C@@]5(C)CC[C@H](O)C(C)(C)[C@@H]5CC[C@]43C)[C@H]12 [URSOLIC ACID]
- Activity [2]: 9.6%
- inhibition at 100 µM [1]: 14.8%
- Activity [5]: 16.7%
- Activity [6]: 11.9%
- Activity [10]: 56.4%
- Activity (HSC-T6 [11]): Dose-dependent effect
- Activity [13]: 39.7%
- Activity (HSC-T6 [15]): tde
- Activity [17]: 17%
- Activity [20]: 2.9%
- Activity (HSC-T6 [23]): Dose-dependent effect
- Activity [25]: 18.9%

SMILES: CC1(C)C=C2[C@H]3CC[C@@H]4[C@@]5(C)C(=O)C[C@H](O)C(C)(C)[C@@H]5CC[C@@]4(C)[C@]3(C)CC[C@@]2(C)CC1
- Activity [2]: 10.6%
- inhibition at 100 µM [1]: 14.2%
- Activity [5]: 18.8%
- Activity [6]: 14%
- Activity [10]: 53.2%
- Activity (HSC-T6 [11]): Dose-dependent effect
- Activity [13]: 43.6%
- Activity (HSC-T6 [15]): tde
- Activity [17]: 5%
- Activity [20]: 1.9%
- Activity (HSC-T6 [23]): Dose-dependent effect
- Activity [25]: 17.8%

SMILES: O=C(O[C@@H]1Cc2c(O)cc(O)cc2O[C@@H]1c1cc(O)c(O)c(O)c1)c1cc(O)c(O)c(O)c1 [EPIGALOCATECHIN GALLATE]
- Activity [2]: 8.3%
- inhibition at 50 µM [29]: 41.7%
- inhibition at 100 µM [1]: 33.4%
- Activity [5]: 19.6%
- Activity [6]: 12.1%
- Activity [10]: 51.9%
- Activity [13]: 42.3%
- Activity [17]: 4.5%
- inhibition at 10 µM [30]: 83.8%
- Activity [20]: 1.9%
- Activity [25]: 20.1%

SMILES: C=C(C)[C@@H]1CC[C@]2(C)CC[C@]3(C)[C@H](CC[C@@H]4[C@@]5(C)C[C@@H](O)[C@H](O)C(C)(C)[C@@H]5CC[C@]43C)[C@@H]12
- Activity [2]: 11%
- inhibition at 100 µM [1]: 11%
- Activity [5]: 18%
- Activity [6]: 13.7%
- Activity [10]: 55.9%
- Activity (HSC-T6 [11]): Dose-dependent effect
- Activity [13]: 47.2%
- Activity (HSC-T6 [15]): tde
- Activity [17]: 5.4%
- Activity [20]: 1.9%
- Activity (HSC-T6 [23]): Dose-dependent effect
- Activity [25]: 19.3%

Source: ChEMBL document CHEMBL1773042, “Antiproliferative triterpenes from the leaves and twigs of Juglans sinensis on HSC-T6 cells” (2011)
